The results in this text go back to ChEMBL document CHEMBL4602702, “Red-Emitting Dibenzodiazepinone Derivatives as Fluorescent Dualsteric Probes for the Muscarinic Acetylcholine M2 Receptor” (J Med Chem, 2020).

In series [1] the target is T1, Muscarinic acetylcholine receptor M2 (Homo sapiens) (UniProt P08172).
T1 sequence (whole entry): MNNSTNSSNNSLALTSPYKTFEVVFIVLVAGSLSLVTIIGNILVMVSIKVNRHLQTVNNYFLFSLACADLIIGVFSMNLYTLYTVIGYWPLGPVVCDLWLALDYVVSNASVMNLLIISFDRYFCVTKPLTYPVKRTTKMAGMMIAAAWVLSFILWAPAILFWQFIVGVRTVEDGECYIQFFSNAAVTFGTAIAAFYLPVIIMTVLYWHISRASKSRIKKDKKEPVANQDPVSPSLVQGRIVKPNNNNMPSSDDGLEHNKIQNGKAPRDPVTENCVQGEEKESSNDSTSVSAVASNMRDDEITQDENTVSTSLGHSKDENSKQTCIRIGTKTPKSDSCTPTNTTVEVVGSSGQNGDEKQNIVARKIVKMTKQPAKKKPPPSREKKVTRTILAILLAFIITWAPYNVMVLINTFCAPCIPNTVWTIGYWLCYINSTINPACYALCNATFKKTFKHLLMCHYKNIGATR
In words: Binding affinity to human muscarinic M2 receptor expressed in CHO-K9 cells assessed as increase in intracellular fluorescence intensity at 30 nM incubated for 45 mins by confocal microscopy.

Series [2] addresses T1, Muscarinic acetylcholine receptor M2 (Homo sapiens). The series is described as follows: Binding affinity to human muscarinic M2 receptor expressed in CHO-K9 cells assessed as association rate constant at 22 +/- 1 degree C incubated under shaking condition in dark for 1 to 300 mins by flow cytometric saturation binding study. The format is cell-based.
For series [3], the target named is T2, Muscarinic acetylcholine receptor M1 (Homo sapiens, UniProt P11229).
T2 sequence (P11229 whole entry): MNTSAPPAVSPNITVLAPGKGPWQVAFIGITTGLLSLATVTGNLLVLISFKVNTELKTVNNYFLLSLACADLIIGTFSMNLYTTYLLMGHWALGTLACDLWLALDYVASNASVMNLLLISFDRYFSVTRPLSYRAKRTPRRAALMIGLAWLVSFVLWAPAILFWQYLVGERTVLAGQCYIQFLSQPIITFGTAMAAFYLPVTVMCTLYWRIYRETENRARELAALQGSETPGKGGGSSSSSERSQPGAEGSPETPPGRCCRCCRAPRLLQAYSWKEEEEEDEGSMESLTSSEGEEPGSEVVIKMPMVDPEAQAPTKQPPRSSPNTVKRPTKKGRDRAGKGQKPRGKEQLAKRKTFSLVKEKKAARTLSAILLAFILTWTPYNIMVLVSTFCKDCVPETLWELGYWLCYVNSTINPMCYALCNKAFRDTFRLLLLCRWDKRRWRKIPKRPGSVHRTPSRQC
The series is described as follows: Binding affinity to human muscarinic M1 receptor expressed in CHO-K9 cells incubated in dark measured after 60 mins by Hoechst H33342 dye based confocal plate reader assay. The format is cell-based. The procedure, abridged:
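Live CHO-hMxR cells (M1 or M2) incubated with fluorescent ligand at 22 °C in the dark for 1 h, washed, then imaged at once by high-content confocal plate reader.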

Series [4] in a line: Chemical stability of compound in PBS buffer assessed as retention time at pH 7.4 and 22 degree C measured up to 48 hrs by RP-HPLC analysis. The format is physicochemical. Conditions: pH 7.4, 48 h. The procedure, abridged:
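Fluorescent ligand stability checked in PBS pH 7.4 over 48 h by RP-HPLC on a C18 column with an aqueous TFA/acetonitrile gradient, oven at 25 °C, detection at 220 nm.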

The target of series [5] is T3, Muscarinic acetylcholine receptor M2 (Homo sapiens, UniProt P08172).
T3 sequence (P08172 whole entry): T1 sequence (whole entry)
The series is described as follows: Binding affinity to human muscarinic M2 receptor expressed in […] cells incubated in dark at 22 degree C for 2 hrs by FACSCalibur flow cytometric saturation binding study. The series is classed as cell-based.

Series [6] addresses Muscarinic acetylcholine receptor M3 (Homo sapiens, UniProt P20309). The series is described as follows: Displacement of [3H]-NMS from human muscarinic M3 receptor stably expressed in CHO-K9 cells by radioligand competitive binding assay. The format is cell-based. The procedure, abridged:
(§1)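 Equilibrium competition binding at live CHO-hMxR cells with [3H]NMS at M1 0.2, M2 0.2, M3 0.2, M4 0.1, M5 0.3 nM. […] Four-parameter logistic fit converted to pKi; at least three experiments in triplicate (some two).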

Series [7] has as its target T4, Muscarinic acetylcholine receptor M4 (Homo sapiens, UniProt P08173).
T4 sequence (P08173 whole entry): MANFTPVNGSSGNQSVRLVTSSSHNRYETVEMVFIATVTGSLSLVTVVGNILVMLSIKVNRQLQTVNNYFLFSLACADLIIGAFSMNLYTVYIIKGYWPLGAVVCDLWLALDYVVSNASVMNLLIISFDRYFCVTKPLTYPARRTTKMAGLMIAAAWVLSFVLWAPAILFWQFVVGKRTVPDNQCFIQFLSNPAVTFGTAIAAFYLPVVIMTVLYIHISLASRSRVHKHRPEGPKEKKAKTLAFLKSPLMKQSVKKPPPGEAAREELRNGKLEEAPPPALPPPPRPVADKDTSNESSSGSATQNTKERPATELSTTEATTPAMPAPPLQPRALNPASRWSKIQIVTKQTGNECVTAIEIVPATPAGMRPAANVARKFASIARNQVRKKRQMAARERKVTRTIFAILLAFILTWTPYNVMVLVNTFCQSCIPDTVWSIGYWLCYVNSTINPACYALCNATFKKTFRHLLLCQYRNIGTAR
In words: Antagonist activity at human muscarinic M4 receptor expressed in HEK293 cells co-expressing HA-Galphaq/i5 assessed as inhibition of carbachol-induced IP1 accumulation at 22 degree C pre-incubated for 180 mins followed by carbachol addition and further incubated at 37 degree C for 90 mins by HTRF assay. The series is classed as functional, cell-based. For orientation: TR-FRET usually uses a lanthanide donor and a delayed reading to cut background.

Series [8] deals with T1, Muscarinic acetylcholine receptor M2 (Homo sapiens). The series is described as follows: Binding affinity to human muscarinic M2 receptor expressed in CHO-K9 cells assessed as dissociation rate constant at 22 +/- 1 degree C preincubated for 110 mins followed by atropine addition by flow cytometric saturation binding study. The series is classed as cell-based. The procedure, abridged: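 Dissociation followed by flow cytometry at 22 °C over 9 h. koff from three-parameter incomplete monophasic decline fit; three or four experiments in duplicate.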
(In general: Flow cytometry measures light scatter and fluorescence of single cells or particles in a stream.)

The target of series [9] is T3, Muscarinic acetylcholine receptor M2. In words: Displacement of [3H]-NMS from human muscarinic M2 receptor stably expressed in CHO-K9 cells by radioligand competitive binding assay. The format is cell-based. Put shortly: as §1
(Loss of bound radioactivity is the signal in a displacement assay; it reports binding, not function.)

The target in series [10] is T1, Muscarinic acetylcholine receptor M2 (Homo sapiens). In words: Competitive binding affinity to human muscarinic M2 receptor expressed in CHO-K9 cells assessed as rightward shift of saturation isotherm resulting in Schild regression in presence of increasing concentration of W84 by Schild-like analysis. The series is classed as cell-based. Put shortly: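 High-content imaging saturation binding of fluorescent ligand at intact CHO-hM2R cells in the presence of increasing concentrations of the allosteric modulator W84. Rightward shifts (ΔpKd) plotted as log(r−1) vs log[modulator], with r = 10^ΔpKd. Three independent experiments in triplicate.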

Series [11] shares this target. The series is described as follows: Agonist activity at human muscarinic M2 receptor expressed in HEK293 cells co-expressing HA-Galphaq/i5 assessed as induction of Galphaq/i5-mediated IP1 accumulation by HTRF assay. The format is functional, cell-based. The procedure, abridged: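 HEK-293 cells transiently co-transfected with hM2R and hybrid Gαqi5-HA, run in agonist mode at 37 °C; IP1 accumulation measured. Carbachol control from 14 independent experiments in duplicate; test ligands from three or four independent experiments in duplicate.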

Each structure is given as a SMILES string. The source made the active and inactive calls. The calls are words filed in the database; no cut-off is given here.

Muscarinic acetylcholine receptor M3, sequence (P20309 whole entry): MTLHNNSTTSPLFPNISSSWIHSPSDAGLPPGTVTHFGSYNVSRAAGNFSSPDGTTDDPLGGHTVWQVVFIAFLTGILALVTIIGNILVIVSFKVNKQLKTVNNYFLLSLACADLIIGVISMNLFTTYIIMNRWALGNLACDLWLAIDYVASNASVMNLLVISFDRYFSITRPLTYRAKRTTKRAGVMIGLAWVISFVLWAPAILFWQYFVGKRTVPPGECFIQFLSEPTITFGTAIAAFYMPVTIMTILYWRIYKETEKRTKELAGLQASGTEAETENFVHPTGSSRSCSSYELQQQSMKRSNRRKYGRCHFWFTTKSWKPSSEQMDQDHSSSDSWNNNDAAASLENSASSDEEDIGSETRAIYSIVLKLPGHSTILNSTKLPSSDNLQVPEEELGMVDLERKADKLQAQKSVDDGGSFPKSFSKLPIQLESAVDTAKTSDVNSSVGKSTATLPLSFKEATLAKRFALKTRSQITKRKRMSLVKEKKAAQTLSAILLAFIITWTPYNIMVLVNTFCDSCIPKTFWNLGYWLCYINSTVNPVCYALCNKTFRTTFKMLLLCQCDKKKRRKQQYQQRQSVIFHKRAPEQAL

Regarding `CC1(C)C(/C=C/C=C/C=C2/N(CCCCCC(=O)NCc3cc(C(=O)NCCNC(=O)CCc4cn(CCCCC5CCN(CC(=O)N6c7ccccc7NC(=O)c7ccccc76)CC5)cn4)cc(C(=O)NCCNC(=O)CCc4cn(CCCCC5CCN(CC(=O)N6c7ccccc7NC(=O)c7ccccc76)CC5)cn4)c3)c3ccc(S(=O)(=O)O)cc3C2(C)C)=[N+](CCCCS(=O)(=O)[O-])c2ccccc21.O=C(O)C(F)(F)F.O=C(O)C(F)(F)F.O=C(O)C(F)(F)F`, the result in series [1] and in series [10] was Active. Moreover, the K in [2] turned out to be 81700 M⁻¹ s⁻¹; in series [8] it was 0.0031 min⁻¹. Besides, the Kd was 10 nM in series [3], 3.2 nM in [5] (read-out: Kd) and 3.09 nM in [5] (read-out: pKd (converted)). The Retention_time in series [4] is reported as 10.4 min. In addition, the Ki in series [6] was 75.9 nM; in [9] it was 0.631 nM. In addition, the IC50 in [7] is 37.2 nM. Further, the result in series [11] was inactive.
As to `CC1(C)C(/C=C/C=C/C=C2/N(CCCCCC(=O)NCCN3CCN(CCCCC4CCN(CC(=O)N5c6ccccc6NC(=O)c6ccccc65)CC4)CC3)c3ccc(S(=O)(=O)O)cc3C2(C)C)=[N+](CCCCS(=O)(=O)[O-])c2ccccc21.O=C(O)C(F)(F)F.O=C(O)C(F)(F)F`, the result in [1] and in series [10] was Active. For the same compound, the K in [2] was determined as 158000 M⁻¹ s⁻¹. Besides, in [4], the Retention_time was 18.2 min. The Kd in [5] (read-out: Kd) is 0.8 nM; in series [5] (read-out: pKd (converted)), 0.891 nM. The Ki is 81.3 nM in [6] and 0.525 nM in series [9]. Also, the IC50 in series [7] was 102 nM. Besides, in series [11], the result was inactive.
Regarding `CC1(C)C(/C=C/C=C/C=C2/N(CCCCCC(=O)NCCNC(=O)CCc3cn(CCCCC4CCN(CC(=O)N5c6ccccc6NC(=O)c6ccccc65)CC4)cn3)c3ccc(S(=O)(=O)O)cc3C2(C)C)=[N+](CCCCS(=O)(=O)[O-])c2ccccc21.O=C(O)C(F)(F)F`, the result in [1] and in series [10] was Active. In series [2], the K amounted to 61700 M⁻¹ s⁻¹. In addition, the Kd in series [3] is 26.3 nM; in [5] (read-out: Kd) it was 4.1 nM; in series [5] (read-out: pKd (converted)), 4.47 nM. Also, the Retention_time in series [4] came out at 10.3 min. The Ki in series [6] was 155 nM; in series [9] it was 0.794 nM. Further, the IC50 in series [7] was 138 nM. The outcome in series [11] was inactive.

What is called Ki is the dissociation constant of the complex between target and ligand, obtained from inhibition or displacement. Low values mean higher affinity, high ones lower affinity. The IC50 is the concentration at which inhibition is half-maximal.
